Assay results published in ChEMBL document CHEMBL2069244 (Bioorg Med Chem Lett, 2012).
Activity calls are given as the source filed them. The rule behind the calls is not given here.

Legend:
Mus musculus [1] = test: Anticonvulsant activity in mouse assessed as protection against maximal electroshock-induced seizures at 100 mg/kg, ip after 2 hrs; assay type: functional, organism-based; design: dose 100 mg/kg
Outline: (§1)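 Mice dosed ip in 30% polyethylene glycol. Corneas pretreated with 1% tetracaine, then 60 Hz alternating current (50 mA) applied for 0.2 s via corneal electrodes. Protection means absence of the hindlimb tonic extensor component. Scored as number protected/number tested.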

Mus musculus [2] = test: Anticonvulsant activity in mouse assessed as protection against maximal electroshock-induced seizures at 100 mg/kg, ip after 4 hrs; assay type: functional, organism-based; design: dose 100 mg/kg; outline: as §1
Mus musculus [3] = test: Anticonvulsant activity in ip dosed mouse assessed as protection against 32mA-induced seizure measured after 0.25 to 0.5 hrs by 6Hz psychomotor seizure test
Mus musculus [4] = test: Anticonvulsant activity in mouse assessed as protection against subcutaneous pentylenetetrazole-induced seizures at 30 mg/kg, ip after 4 hrs; assay type: functional, organism-based; design: dose 30 mg/kg
Mus musculus [5] = test: Anticonvulsant activity in mouse assessed as protection against maximal electroshock-induced seizures at 100 mg/kg, ip after 0.5 hrs; assay type: functional, organism-based; design: dose 100 mg/kg; outline: as §1
Mus musculus [6] = test: Anticonvulsant activity in mouse assessed as protection against subcutaneous pentylenetetrazole-induced seizures at 100 mg/kg, ip after 0.5 hrs; assay type: functional, organism-based; design: dose 100 mg/kg
Mus musculus [7] = test: Anticonvulsant activity in mouse assessed as protection against subcutaneous pentylenetetrazole-induced seizures at 30 mg/kg, ip after 0.5 hrs; assay type: functional, organism-based; design: dose 30 mg/kg
Mus musculus [8] = test: Anticonvulsant activity in mouse assessed as protection against subcutaneous pentylenetetrazole-induced seizures at 300 mg/kg, ip after 0.5 hrs; assay type: functional, organism-based; design: dose 300 mg/kg
Mus musculus [9] = test: Anticonvulsant activity in mouse assessed as protection against maximal electroshock-induced seizures at 30 mg/kg, ip after 4 hrs; assay type: functional, organism-based; design: dose 30 mg/kg; outline: as §1
Mus musculus [10] = test: Anticonvulsant activity in mouse assessed as protection against maximal electroshock-induced seizures at 100 mg/kg, ip after 1 hrs; assay type: functional, organism-based; design: dose 100 mg/kg; outline: as §1
Mus musculus [11] = test: Anticonvulsant activity in mouse assessed as protection against maximal electroshock-induced seizures at 100 mg/kg, ip after 0.25 hrs; assay type: functional, organism-based; design: dose 100 mg/kg; outline: as §1
Mus musculus [12] = test: Anticonvulsant activity in mouse assessed as protection against subcutaneous pentylenetetrazole-induced seizures at 300 mg/kg, ip after 4 hrs; assay type: functional, organism-based; design: dose 300 mg/kg
Mus musculus [13] = test: Anticonvulsant activity in mouse assessed as protection against maximal electroshock-induced seizures at 30 mg/kg, ip after 0.5 hrs; assay type: functional, organism-based; design: dose 30 mg/kg; outline: as §1
Mus musculus [14] = test: Anticonvulsant activity in mouse assessed as protection against maximal electroshock-induced seizures at 100 mg/kg, ip after 6 hrs; assay type: functional, organism-based; design: dose 100 mg/kg; outline: as §1
Mus musculus [15] = test: Anticonvulsant activity in mouse assessed as protection against maximal electroshock-induced seizures at 300 mg/kg, ip after 0.5 hrs; assay type: functional, organism-based; design: dose 300 mg/kg; outline: as §1
Mus musculus [16] = test: Anticonvulsant activity in mouse assessed as protection against subcutaneous pentylenetetrazole-induced seizures at 100 mg/kg, ip after 4 hrs; assay type: functional, organism-based; design: dose 100 mg/kg
Mus musculus [17] = test: Anticonvulsant activity in mouse assessed as protection against maximal electroshock-induced seizures at 300 mg/kg, ip after 4 hrs; assay type: functional, organism-based; design: dose 300 mg/kg; outline: as §1
Mus musculus [18] = test: Protective index, ratio of TD50 for neurotoxicity in ip dosed mouse to ED50 for anticonvulsant activity in mouse by 6Hz psychomotor seizure test; assay type: functional
Outline: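 Mice dosed ip in 30% polyethylene glycol. TD50 comes from rotorod toxicity at 6 rpm (three falls in 1 min). ED50 comes from 6 Hz, 32 mA seizure protection. Both are from probit analysis with 95% confidence intervals, and the index is TD50/ED50.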

Mus musculus [19] = test: Anticonvulsant activity in mouse assessed as peak time to protect against electrically-induced seizure at 100 mg/kg, ip by 6Hz psychomotor seizure test; assay type: functional; details: route intraperitoneal
Outline: (§2)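 Mice dosed ip in 30% polyethylene glycol, then given a 6 Hz, 32 mA corneal stimulus. Animals lacking the minimal clonic phase and stereotyped automatistic behaviours count as protected. Data are number protected/number tested at each time after dosing.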

Mus musculus [20] = test: Neurotoxicity in mouse at 30 mg/kg, ip after 0.5 hrs by 6Hz psychomotor seizure test; assay type: toxicity, organism-based; design: dose 30 mg/kg, route intraperitoneal; details: in vivo
Outline: (§3)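 Mice dosed ip in 30% polyethylene glycol and placed on a rotorod at 6 rpm. An animal is scored toxic if it falls off three times within 1 min.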

Mus musculus [21] = test: Neurotoxicity in mouse at 100 mg/kg, ip after 4 hrs by 6Hz psychomotor seizure test; assay type: toxicity, organism-based; design: dose 100 mg/kg, route intraperitoneal; details: in vivo; outline: as §3
Mus musculus [22] = test: Anticonvulsant activity in mouse assessed as protection against 32mA-induced seizure at 100 mg/kg, ip after 0.5 hrs by 6Hz psychomotor seizure test; assay type: functional, organism-based; design: dose 100 mg/kg; outline: as §2
Mus musculus [23] = test: Neurotoxicity in mouse at 30 mg/kg, ip after 4 hrs by 6Hz psychomotor seizure test; assay type: toxicity, organism-based; design: dose 30 mg/kg, route intraperitoneal; details: in vivo; outline: as §3
Mus musculus [24] = test: Anticonvulsant activity in mouse assessed as protection against 32mA-induced seizure at 100 mg/kg, ip after 2 hrs by 6Hz psychomotor seizure test; assay type: functional, organism-based; design: dose 100 mg/kg; outline: as §2
Mus musculus [25] = test: Neurotoxicity in mouse at 300 mg/kg, ip after 4 hrs by 6Hz psychomotor seizure test; assay type: toxicity, organism-based; design: dose 300 mg/kg, route intraperitoneal; details: in vivo; outline: as §3
Mus musculus [26] = test: Anticonvulsant activity in mouse assessed as protection against 32mA-induced seizure at 100 mg/kg, ip after 0.25 hrs by 6Hz psychomotor seizure test; assay type: functional, organism-based; design: dose 100 mg/kg; outline: as §2
Mus musculus [27] = test: Neurotoxicity in mouse at 100 mg/kg, ip after 0.5 hrs by 6Hz psychomotor seizure test; assay type: toxicity, organism-based; design: dose 100 mg/kg, route intraperitoneal; details: in vivo; outline: as §3
Mus musculus [28] = test: Anticonvulsant activity in mouse assessed as protection against 32mA-induced seizure at 100 mg/kg, ip after 4 hrs by 6Hz psychomotor seizure test; assay type: functional, organism-based; design: dose 100 mg/kg; outline: as §2
Mus musculus [29] = test: Anticonvulsant activity in mouse assessed as protection against 32mA-induced seizure at 100 mg/kg, ip after 1 hr by 6Hz psychomotor seizure test; assay type: functional, organism-based; design: dose 100 mg/kg; outline: as §2
Mus musculus [30] = test: Neurotoxicity in mouse at 300 mg/kg, ip after 0.5 hrs by 6Hz psychomotor seizure test; assay type: toxicity, organism-based; design: dose 300 mg/kg, route intraperitoneal; details: in vivo; outline: as §3
Mus musculus [31] = test: Anticonvulsant activity in mouse assessed as protection against maximal electroshock-induced seizures at 30 mg/kg, ip after 2 hrs; assay type: functional, organism-based; design: dose 30 mg/kg; outline: as §1
Mus musculus [32] = test: Anticonvulsant activity in mouse assessed as protection against maximal electroshock-induced seizures at 30 mg/kg, ip after 6 hrs; assay type: functional, organism-based; design: dose 30 mg/kg; outline: as §1
Mus musculus [33] = test: Anticonvulsant activity in mouse assessed as protection against maximal electroshock-induced seizures at 30 mg/kg, ip after 0.25 hrs; assay type: functional, organism-based; design: dose 30 mg/kg; outline: as §1
Mus musculus [34] = test: Anticonvulsant activity in mouse assessed as protection against maximal electroshock-induced seizures at 30 mg/kg, ip after 1 hr; assay type: functional, organism-based; design: dose 30 mg/kg; outline: as §1
Mus musculus [35] = test: Neurotoxicity in mouse at 100 mg/kg, ip after 1 hrs by 6Hz psychomotor seizure test; assay type: toxicity, organism-based; design: dose 100 mg/kg, route intraperitoneal; details: in vivo; outline: as §3
Mus musculus [36] = test: Neurotoxicity in mouse at 100 mg/kg, ip after 0.25 hrs by 6Hz psychomotor seizure test; assay type: toxicity, organism-based; design: dose 100 mg/kg, route intraperitoneal; details: in vivo; outline: as §3
Mus musculus [37] = test: Neurotoxicity in mouse at 100 mg/kg, ip after 2 hrs by 6Hz psychomotor seizure test; assay type: toxicity, organism-based; design: dose 100 mg/kg, route intraperitoneal; details: in vivo; outline: as §3
Mus musculus [38] = test: Neurotoxicity in mouse at 100 mg/kg, ip after 6 hrs by 6Hz psychomotor seizure test; assay type: toxicity, organism-based; design: dose 100 mg/kg, route intraperitoneal; details: in vivo; outline: as §3

Row | Compound | Activity (Mus musculus [2]) | ED50 (Mus musculus [3]) [mg/kg] | Activity (Mus musculus [4]) | Activity (Mus musculus [5]) | Activity (Mus musculus [6]) | Activity (Mus musculus [7]) | Activity (Mus musculus [8]) | Activity (Mus musculus [9]) | Activity (Mus musculus [12]) | Activity (Mus musculus [13]) | Activity (Mus musculus [15]) | Activity (Mus musculus [16]) | Activity (Mus musculus [17]) | Ratio TD50/ED50 (Mus musculus [18]) | Time (Mus musculus [19]) [h] | Activity (Mus musculus [20]) | Activity (Mus musculus [21]) | Activity (Mus musculus [23]) | Activity (Mus musculus [25]) | Activity (Mus musculus [27]) | also measured
1 | CC(C)c1cc(C(O)C(F)(F)F)ccc1O (stereo not drawn) | inactive | 84.1 | inactive | inactive | inactive | inactive | Active | inactive | Active | inactive | Active | inactive | Active | 1.9 | 0.25 |  |  |  |  |  | Activity (Mus musculus [1]): inactive; Activity (Mus musculus [10]): inactive; Activity (Mus musculus [11]): inactive; Activity (Mus musculus [14]): inactive
2 | CCc1cc(C(O)C(F)(F)F)ccc1O (stereo not drawn) | inactive |  | inactive | inactive | inactive | inactive | inactive | inactive | inactive | inactive | inactive | inactive | inactive |  |  | Non-toxic | Non-toxic | Non-toxic | Non-toxic | Non-toxic | Activity (Mus musculus [22]): inactive; Activity (Mus musculus [24]): inactive; Activity (Mus musculus [26]): inactive; Activity (Mus musculus [28]): inactive; Activity (Mus musculus [29]): inactive; Activity (Mus musculus [30]): Non-toxic
3 | CCCc1cc(C(O)C(F)(F)F)ccc1O (stereo not drawn) | inactive |  | inactive | inactive | inactive | inactive | Active | inactive | inactive | inactive | Active | inactive | Active |  |  | Non-toxic | Non-toxic | Non-toxic | Non-toxic | Non-toxic | Activity (Mus musculus [31]): inactive; Activity (Mus musculus [32]): inactive; Activity (Mus musculus [33]): inactive; Activity (Mus musculus [34]): inactive; Activity (Mus musculus [35]): Non-toxic; Activity (Mus musculus [36]): Non-toxic; Activity (Mus musculus [37]): Non-toxic; Activity (Mus musculus [38]): Non-toxic
4 | CCC(C)c1cc(C(O)C(F)(F)F)cc(C(C)CC)c1O (stereo not drawn) |  | 73 |  |  |  |  |  |  |  |  |  |  |  |  |  |  |  |  |  |  | 
5 | CCC(C)c1cc(C(O)C(F)(F)F)ccc1O (stereo not drawn) | inactive | 53.9 | inactive | inactive | inactive | inactive | Active | inactive | inactive | inactive | Active | inactive | inactive | 1.6 | 0.5 |  |  |  |  |  | 
